Experimental data from different studies.
Lines come from different studies, so protocols differ.
Target: SRSF protein kinase 1 (SRPK1, Homo sapiens, UniProt Q96SB4)

For `CCN1CCN(Cc2ccc(C(=O)Nc3ccc(C)c(Oc4ccc5c(c4)CC(=O)N5)c3)cc2C(F)(F)F)CC1`, the remaining binding was 98% (binding, competition with immobilised ligand; 1 µM).
For `C[C@@H]1CCN(c2nccc(-c3cnn4ncccc34)n2)C1`, the remaining binding was 98% (binding; 1 µM).
`O=C(Nc1c[nH]nc1C(=O)NC1CCNCC1)c1cc(F)cc(F)c1` gave a remaining binding of 100% (binding, competition with immobilised ligand; 1 µM).
The remaining binding of `O=C(O)c1cc(-c2ccc(C3CCNCC3)cc2)c2ccc(-c3ccc(C(F)(F)F)cc3)cc2c1` is reported as 86% (cell-free assay, competition with immobilised ligand; 1 µM).
For `C[C@@H](c1ccc(-n2cnc3c(N)ncnc32)cc1)N1CCc2nn(C)c(Cc3ccccc3)c2C1=O`, the remaining binding was 100% (binding, competition with immobilised ligand; 0.1 µM).
With `N[C@H]1CCN(c2nccc(-c3cnn4ncccc34)n2)C1` the remaining binding was 84% (binding; 1 µM).
`O=C(NCCCN1CCOCC1)c1ccc(Nc2ncc(Cl)c(-c3ccc(Cl)s3)n2)cc1` has a remaining binding of 97% (binding, competition with immobilised ligand; 1 µM).
The remaining binding of `CC1CCCN1c1nccc(-c2cnn3ncccc23)n1` (stereo not drawn) is reported as 94% (binding; 1 µM).
For `COCCOc1nc(-c2ccc(Cl)nc2)nc2c1CN(C(=O)c1ncn3ccccc13)CC2`, the remaining binding was 86% (cell-free assay, competition with immobilised ligand; 0.1 µM).
For `CNC(=O)[C@@H]1CC[C@@H](n2c(-c3ccc4cnccc4c3)nc3ccc(C(=O)NCc4cccc(C(N)=O)c4)cc32)C1`, the remaining binding was 79% (binding, competition with immobilised ligand; 1 µM).
`O=C(c1ccc(Nc2ncc(Cl)c(-c3cc4ccccc4s3)n2)cc1)N1CCC(N2CCCC2)CC1` has a remaining binding of 100% (binding, competition with immobilised ligand; 1 µM).
`CN(C)c1nccc(-c2cnc3ncccn23)n1` gave a remaining binding of 82% (binding; 1 µM).
For `O=C(O)[C@H]1[C@H](Cn2nnc3ccccc3c2=O)CC[C@@H]1C(=O)c1ccc(OCCC2CCOCC2)cc1`, the remaining binding was 79% (cell-free assay, competition with immobilised ligand; 1 µM).
With `FC(F)(F)Oc1cccc(-c2cnc3ccc(-c4ccncc4)nn23)c1` the remaining binding was 70% (binding, competition with immobilised ligand; 5 µM).
`Nc1cnc(N2CCc3cc(S(=O)(=O)Nc4c(F)cc(Cl)cc4F)cc(N4CCCC4=O)c32)nc1` gave a remaining binding of 81% (cell-free assay, competition with immobilised ligand; 1 µM).
With `COc1ccnn2ncc(-c3ccnc(N(C)C)n3)c12` the remaining binding was 85% (binding; 1 µM).
For `C=CC(=O)N1CCC(C(=O)NCC(=O)N2CCN(c3nc(-c4cnc(N)nc4C(F)F)nc(N4CCOCC4)n3)CC2)CC1`, the remaining binding was 75% (binding, competition with immobilised ligand; 1 µM).
`Cc1noc([C@H]2C[C@@H](c3ccc(C(F)(F)F)cc3)CN(C(=O)N3CCS(=O)(=O)C3)C2)n1` has a remaining binding of 100% (cell-free assay, competition with immobilised ligand; 1 µM).
For `Cc1cnn2ncc(-c3ccnc(N(C)C)n3)c2c1`, the remaining binding was 100% (binding; 1 µM).
`CNC(=O)Nc1ccc2c(c1)[C@@]1(CC2)OC(=O)N(CC(=O)N(Cc2ccc(F)cc2)[C@@H](C)C(F)(F)F)C1=O` gave a remaining binding of 100% (cell-free assay, competition with immobilised ligand; 1 µM).
`O=C(c1ccc(Nc2ncc(Cl)c(-c3ccc(Cl)s3)n2)cc1)N1CCC(N2CCCC2)CC1` has a remaining binding of 93% (binding, competition with immobilised ligand; 1 µM).
